Consider ten compounds from ChEMBL document CHEMBL1140840, “New insight for fluoroquinophenoxazine derivatives as possibly new potent topoisomerase I inhibitor” (Bioorg Med Chem Lett, 2008).

The species entered for test [1] is Bos taurus. The test is described as follows: Inhibition of calf thymus topoisomerase 1 assessed as relaxation of supercoiled DNA pBR322 at 2 uM relative to camptothecin.
The next test has as its system HL-60. The test is described as follows: Cytotoxicity against human HL60 cells. Type of test: functional, cell-based. In a few lines:
(§1)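 Cells seeded at 2–4 × 10⁴ per well, grown overnight in medium with 10% FBS at 37 °C under 5% CO₂. On day 2 the medium was replaced with medium holding graded compound concentrations. Absorbance was read at 450 nm. IC50 came from a four-parameter logistic fit. Mean ± SD of three experiments, each in triplicate.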

The species entered for test [2] is Bos taurus. The test is described as follows: Inhibition of calf thymus topoisomerase 1 assessed as relaxation of supercoiled DNA pBR322 at 20 uM relative to camptothecin.
In another test the test system is HCT-116. The test is described as follows: Cytotoxicity against human HCT116 cells. Type of test: functional, cell-based. In a few lines:
as §1

The next test relates to HeLa. Description: Cytotoxicity against human HeLa cells. Type of test: functional, cell-based. Summed up:
as §1

Another test relates to DU-145. The test is described as follows: Cytotoxicity against human DU145 cells. Type of test: functional, cell-based. In a few lines:
as §1

For the next test, the system named is MDA-MB-231. Description: Cytotoxicity against human MDA-MB-231 cells. Type of test: functional, cell-based. Summed up: as §1
Test [3] deals with DNA topoisomerase 2-alpha (Homo sapiens) (UniProt P11388). The test is described as follows: Inhibition of human topoisomerase 2alpha assessed as relaxation of supercoiled DNA pBR322 at 10 uM relative to etoposide. In a few lines: (§2)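 Human topo IIα (2 units) with 200 ng supercoiled pBR322 in 10 mM Tris-HCl pH 7.9, 50 mM NaCl, 5 mM MgCl2, 1 mM EDTA, 1 mM ATP, 15 µg/mL BSA, 30 min at 30 °C. Compounds at 2 or 10 µM, from 20 mM DMSO stocks. Stopped with EDTA. Products on 1% agarose, stained with ethidium bromide. Supercoiled DNA quantified under UV.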
DNA topoisomerase 2-alpha (Homo sapiens), sequence (P11388 whole entry): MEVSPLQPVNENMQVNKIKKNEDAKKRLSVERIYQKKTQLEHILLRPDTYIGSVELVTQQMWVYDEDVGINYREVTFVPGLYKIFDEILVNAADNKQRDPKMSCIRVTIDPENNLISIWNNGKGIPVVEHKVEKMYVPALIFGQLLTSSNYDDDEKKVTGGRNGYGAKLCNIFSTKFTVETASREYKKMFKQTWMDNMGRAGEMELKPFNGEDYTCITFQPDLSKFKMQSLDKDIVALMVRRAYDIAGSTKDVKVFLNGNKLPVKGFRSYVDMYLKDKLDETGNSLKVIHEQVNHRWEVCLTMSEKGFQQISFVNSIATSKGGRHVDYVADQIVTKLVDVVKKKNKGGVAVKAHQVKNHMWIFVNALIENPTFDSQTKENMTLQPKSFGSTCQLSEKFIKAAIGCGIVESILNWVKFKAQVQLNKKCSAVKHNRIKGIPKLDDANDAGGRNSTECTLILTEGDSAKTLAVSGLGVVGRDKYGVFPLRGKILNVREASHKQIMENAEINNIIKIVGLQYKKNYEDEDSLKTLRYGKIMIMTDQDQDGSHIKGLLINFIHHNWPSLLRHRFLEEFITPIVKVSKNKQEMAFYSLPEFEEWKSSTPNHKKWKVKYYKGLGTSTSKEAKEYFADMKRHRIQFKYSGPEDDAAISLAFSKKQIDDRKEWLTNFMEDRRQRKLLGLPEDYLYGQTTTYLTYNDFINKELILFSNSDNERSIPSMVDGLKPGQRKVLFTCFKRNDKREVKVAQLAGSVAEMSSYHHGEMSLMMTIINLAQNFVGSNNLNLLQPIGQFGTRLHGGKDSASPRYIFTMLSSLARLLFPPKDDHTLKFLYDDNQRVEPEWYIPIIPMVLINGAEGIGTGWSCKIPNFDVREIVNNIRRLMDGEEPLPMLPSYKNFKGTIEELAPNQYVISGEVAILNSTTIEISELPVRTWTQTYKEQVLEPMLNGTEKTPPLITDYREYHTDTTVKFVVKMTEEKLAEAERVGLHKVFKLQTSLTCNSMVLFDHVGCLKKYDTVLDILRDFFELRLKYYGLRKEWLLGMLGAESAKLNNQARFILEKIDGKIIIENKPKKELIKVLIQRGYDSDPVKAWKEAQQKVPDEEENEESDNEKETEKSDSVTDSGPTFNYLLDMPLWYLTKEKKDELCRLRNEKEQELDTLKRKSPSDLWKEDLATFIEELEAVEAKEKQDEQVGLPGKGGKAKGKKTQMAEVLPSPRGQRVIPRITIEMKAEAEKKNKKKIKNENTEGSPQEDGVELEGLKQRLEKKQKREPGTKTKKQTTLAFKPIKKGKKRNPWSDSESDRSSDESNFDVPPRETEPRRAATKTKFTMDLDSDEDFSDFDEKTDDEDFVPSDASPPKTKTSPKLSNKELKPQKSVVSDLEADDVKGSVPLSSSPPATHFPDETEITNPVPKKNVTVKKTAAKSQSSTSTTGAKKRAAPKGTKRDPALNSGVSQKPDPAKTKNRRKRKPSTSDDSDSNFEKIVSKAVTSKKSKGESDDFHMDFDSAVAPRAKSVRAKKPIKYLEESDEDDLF

For test [4] the target is unchanged. The test is described as follows: Inhibition of human topoisomerase 2alpha assessed as relaxation of supercoiled DNA pBR322 at 2 uM relative to etoposide. Summed up: as §2

In the case of `CC[C@@]1(O)C(=O)OCc2c1cc1n(c2=O)Cc2cc3ccccc3nc2-1` [CAMPTOTHECIN], the results for the inhibition in the test listed under Bos taurus [1] and in the test filed under Bos taurus [2] were 63.3% and 84.1%, respectively. Further, the IC50 in the test on HL-60 is 0.013 µM; in the test on HCT-116, 1 µM; in the test with HeLa, 1.08 µM; with DU-145, 3.2 µM; with MDA-MB-231 it was 4.16 µM.
Regarding `N[C@H]1CCN(c2c(F)cc3c(=O)c(C(=O)O)cn4c3c2Oc2ccc(Cl)cc2-4)C1`, the inhibition is 87.9% in the test listed under Bos taurus [1], 88.6% in test [3], 86.1% in the test filed under Bos taurus [2] and 89% in test [4]. Besides, the IC50 with HL-60 worked out at 1.63 µM; with HCT-116, 2.56 µM; in the test on HeLa, 2.01 µM; with DU-145 it was 17.6 µM; in the test on MDA-MB-231, 19.3 µM.
Consider `N[C@H]1CCN(c2c(F)cc3c(=O)c(C(=O)O)cn4c3c2Oc2ccccc2-4)C1`, for which the inhibition was 88.9% in the test listed under Bos taurus [1], 89.4% in [3], 90.2% in the test filed under Bos taurus [2] and 89.1% in test [4]. The IC50 with HL-60 was determined as 2.4 µM; with HCT-116, 0.87 µM; with HeLa it was 2.33 µM; in the test on DU-145, 1.82 µM; in the test on MDA-MB-231, 4.34 µM.
For `O=C(O)c1cn2c3c(c(F)c(F)cc3c1=O)Oc1ccccc1-2`, the inhibition was 53.5% in the test filed under Bos taurus [1], 82.4% in [3], 96.6% in the test listed under Bos taurus [2] and 0.5% in [4]. Besides, the IC50 was greater than 50 µM with HL-60; 6.3 µM in the test on HCT-116; greater than 50 µM in the test on HeLa; greater than 50 µM with DU-145; greater than 50 µM in the test on MDA-MB-231.
Take `COc1cccc2c1C(=O)c1c(O)c3c(c(O)c1C2=O)C[C@@](O)(C(=O)CO)C[C@@H]3O[C@H]1C[C@H](N)[C@H](O)[C@H](C)O1` [DOXORUBICIN]: the IC50 in the test on HL-60 was determined as 0.72 µM; in the test with HCT-116, 1.1 µM; with HeLa, 3.09 µM; with DU-145, 1.57 µM; in the test with MDA-MB-231, 1.39 µM.
Turning to `COc1cc([C@@H]2c3cc4c(cc3[C@@H](O[C@@H]3O[C@@H]5CO[C@@H](C)O[C@H]5[C@H](O)[C@H]3O)[C@H]3COC(=O)[C@H]23)OCO4)cc(OC)c1O` [ETOPOSIDE], the inhibition in [3] is 40.9%; in test [4], 0.7%. Further, the IC50 in the test on HL-60 is 1.44 µM; with HCT-116, 15.1 µM; in the test with HeLa, 18.2 µM; in the test on DU-145 it was 29.8 µM; in the test with MDA-MB-231 it was 16.2 µM.
`N[C@H]1CCN(c2c(F)cc3c(=O)c(C(=O)O)cn4c3c2Oc2nc(O)ncc2-4)C1`: the inhibition in the test filed under Bos taurus [1] came out at 32.4%; in test [3], 28.8%; in the test filed under Bos taurus [2] it was 0%; in test [4], 0%. Also, the IC50 with HL-60, in the test with HCT-116, in the test with HeLa, in the test on DU-145 and in the test on MDA-MB-231 was greater than 50 µM in each case.
As to `N[C@H]1CCN(c2c(F)cc3c(=O)c(C(=O)O)cn4c3c2Oc2cc(S(=O)(=O)O)c3ccccc3c2-4)C1`, the inhibition in the test listed under Bos taurus [1] was 39.1%; in test [3], 24.7%; in the test filed under Bos taurus [2], 25%; in [4], 1.9%. The IC50 in the test on HL-60, with HCT-116, in the test on HeLa, in the test on DU-145 and in the test on MDA-MB-231 was greater than 50 µM in each case.
`N[C@H]1CCN(c2c(F)cc3c(=O)c(C(=O)O)cn4c3c2Sc2ccccc2-4)C1`: the inhibition was 45.1% in the test filed under Bos taurus [1], 91.7% in test [3], 97.2% in the test listed under Bos taurus [2] and 57% in test [4]. Also, the IC50 with HL-60 is 11.5 µM; in the test on HCT-116 it was 2.41 µM; in the test on HeLa, 5.08 µM; in the test on DU-145 it was 19.3 µM; with MDA-MB-231, 19.2 µM.
For the compound `N[C@H]1CCN(c2c(F)cc3c(=O)c(C(=O)O)cn4c3c2Oc2ccc([N+](=O)[O-])cc2-4)C1`, the inhibition in the test listed under Bos taurus [1] amounted to 65.7%; in test [3], 91.6%; in the test filed under Bos taurus [2], 95.3%; in [4], 26%. Besides, the IC50 with HL-60 turned out to be 9.93 µM; with HCT-116, 7.45 µM; in the test on HeLa, 17.7 µM; with DU-145 it was 13.8 µM; with MDA-MB-231 it was 19.8 µM.

In general, inhibition refers to the change of the read-out against control, counted positive when it falls. What is called IC50 is the concentration needed to halve the response being measured.
